Assay results: PMC3569657 (EMBO Molecular Medicine, 2012)
“And” between values parts separate entries of the source, which are not always exact repeats. Identical values can stand only once. Like-named read-outs stand apart in the source and are kept apart here. Peptide text beside a SMILES is read from it. * marks the point of attachment. Cbz = O=C(OCc1ccccc1)*; CH2F = FC*

Tests used:
[1] = target: WT-I2PP2A/SET-GFP (Homo sapiens, UniProt Q01105); experiment: anti-GFP pull-down from A549 cells, protein-bound endogenous lipids by LC/MS/MS; format: binding; conditions: for binding of WT-I2PP2A/SET to ceramide, fold: compared to the K209D-I2PP2A/SET (so in the source)
Chain of WT-I2PP2A/SET-GFP (Q01105 1-277 isoform Q01105-2): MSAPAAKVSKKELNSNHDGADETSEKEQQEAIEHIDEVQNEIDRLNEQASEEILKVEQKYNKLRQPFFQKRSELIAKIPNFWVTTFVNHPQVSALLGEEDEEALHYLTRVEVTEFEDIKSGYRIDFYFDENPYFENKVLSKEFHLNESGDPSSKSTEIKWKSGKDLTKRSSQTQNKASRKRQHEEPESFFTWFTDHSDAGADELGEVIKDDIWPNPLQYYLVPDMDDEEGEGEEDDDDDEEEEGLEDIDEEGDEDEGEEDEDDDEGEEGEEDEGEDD

[2] = target: Y122C-I2PP2A/SET-GFP (Homo sapiens, UniProt Q01105, Y135C); experiment: as above; format: binding; conditions: compared to vector-transfected controls
Chain of Y122C-I2PP2A/SET-GFP (Q01105 1-277 isoform Q01105-2 Y122C): as the sequence (Q01105 1-277 isoform Q01105-2) above, with Y122C counted along it

[3] = tested on: H157 (K-Ras mutant) human lung cancer cells; experiment: Cell death by LDH release; format: cell-based; conditions: FTY720 20 µM; for effect on FTY720-mediated cell death: LDH release
In short: (§1)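 Cell death was assessed in human lung cancer lines H157 (K-Ras mutant) and H827 (EGFR mutant) after exposure to test compound. Conditions compared with controls: RIPK1 inhibition by necrostatin, PP2A inhibition by okadaic acid, and siRNA knockdown of RIPK1 or PP2Ac.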

[4] = tested on: A549 cells; experiment: Cell death by LDH release; format: cell-based, human; conditions: for effect of pre-treatment on FTY720-mediated cell death / growth suppression: A549 cells, FTY720 20 µM, OA 10 nM
In short: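 A549 cells were exposed to 20 µM test compound or vehicle for 24 h, and cell death was read as LDH released into the medium. Variants included pre-treatment with okadaic acid (10 nM), Z-VAD or necrostatin, and PP2A siRNA knockdown against scrambled siRNA (knockdown checked by Western blot). Another variant used HA-tagged PP2A overexpression, confirmed by Western blot, compared with controls.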

[5] = tested on: ATG5−/− MEFs; experiment: Caspase 3 activity assay, taxol-induced apoptosis; format: cell-based, mouse; conditions: 80 nM and 24 h, compared to WT MEFs
[6] = target: purified recombinant human I2PP2A/SET (Homo sapiens, UniProt Q01105); experiment: SPR binding of purified human I2PP2A/SET to lipid vesicles
Chain of purified recombinant human I2PP2A/SET (Q01105 1-277 isoform Q01105-2): as the sequence (Q01105 1-277 isoform Q01105-2) above
In short: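 SPR at 25°C. Sensor chip coated with vesicles of POPC:POPE:x (75:20:5, x = C18-ceramide or test compound) to about 6200 RU, against a POPC:POPE (80:20) control surface, and stabilised with 50 mM NaOH. Protein (I2PP2A/SET, or p47phox-PX control protein) in 20 mM HEPES pH 7.4, 0.16 M KCl was flowed at 5 µl/min. Triplicate sensorgrams per lipid were fitted individually for ka and kd, giving Kd = kd/ka.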

[7] = target: I2PP2A/SET (Homo sapiens, UniProt Q01105); format: binding; conditions: unlabeled competitor 10 µM; purified I2PP2A/SET
Chain of I2PP2A/SET (Q01105 1-277 isoform Q01105-2): as above
In short: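 Recombinant human I2PP2A/SET (His-tag vector), 1–2 µg, incubated with biotin alone or biotin-labelled test compound (1, 5 or 10 µM). Competition runs added unlabelled ceramide or the parent or phosphorylated compound, 10 µM each. Bound protein was captured by streptavidin/avidin column pull-down, and eluates were run on SDS–PAGE and immunoblotted with anti-I2PP2A/SET.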

[8] = FTY720 and P-FTY720 in serum and tumours of LLC-allograft mice by LC/MS/MS; format: in vivo, mouse; conditions: oral FTY720 10 mg/kg
In short: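 Lewis lung adenocarcinoma allografts were grown in flanks of WT and SK-2−/− mice. Animals received oral test compound at 10 mg/kg. Parent compound and its phosphorylated form were quantified by LC/MS/MS in the tumours.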

[9] = FTY720 and P-FTY720 in tumour and serum of A549-xenograft mice by LC/MS/MS; format: in vivo, SCID mice; conditions: mice treated with oral FTY720 3 mg/kg/day
[10] = tested on: SK2−/− MEFs; experiment: MTT growth assay; format: cell-based; conditions: Mus musculus
[11] = tested on: Lewis lung adenocarcinoma cell (LLC)-derived allografts; experiment: Lewis lung adenocarcinoma allograft growth in WT and SK-2−/− mice; format: in vivo, mouse; conditions: 10 mg/kg/day oral, vs controls
In short: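 Lewis lung adenocarcinoma cells were implanted in flanks of WT (C57BL/6 background) and SK-2−/− mice. Animals were treated with oral test compound at 10 mg/kg or served as controls. Results are given as % change in tumour volume for each genotype against its controls at Day 13.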

[12] = tested on: RIPK1−/− MEFs; experiment: Cell death in RIPK1−/− versus RIPK1+/+ MEFs; format: cell-based, mouse; conditions: FTY720 15 µM, RIPK1−/− compared to RIPK1+/+ MEFs
[13] = tested on: A549 cells; experiment: Annexin V/7-AAD flow cytometry; format: cell-based, human; conditions: compared to controls
[14] = tested on: WT MEFs; experiment: MTT growth assay; format: cell-based; conditions: Mus musculus
[15] = tested on: MEFs obtained from caspase3/7−/− DKO, Bax/Bak−/− DKO or ATG5−/− KO mice; experiment: MTT growth assay in knockout MEFs; format: cell-based, mouse; conditions: various concentrations
[16] = tested on: H827 (EGFR mutant) human lung cancer cells; experiment: Cell death by LDH release; format: cell-based; conditions: FTY720 20 µM
In short: as §1

[17] = tested on: P-PP2A (Y307), c-Myc, hTERT mRNA; experiment: PP2A signalling markers in A549-xenograft tumours; format: in vivo, SCID mice; conditions: 3 mg/kg/day oral
[18] = tested on: c-Myc; experiment: c-Myc expression in A549 cells by Western blotting; format: cell-based, human; conditions: compared to controls
In short: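 A549 cells were treated with test compound or its phosphorylated form alongside controls. c-Myc was detected by Western blotting with actin as loading control, and relative c-Myc levels were derived from band quantification.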

[19] = tested on: A549-xenograft-derived tumours; experiment: A549-xenograft-derived tumour growth in SCID mice; format: in vivo, Balb/c SCID mice
In short: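 A549 cells, or A549 lines with control shRNA, I2PP2A/SET shRNA or shRNA plus WT-I2PP2A/SET re-expression, grown as flank xenografts in Balb/c SCID mice. Test compound was given by oral gavage at 3 mg/kg/day against vehicle-treated controls: 15 days (n = 12) for parental xenografts, 18 days for the shRNA lines. Tumour volume change was computed relative to untreated sh-control mice at Day 18. Tumours were also examined by electron microscopy for mitochondrial damage and cytoplasmic swelling.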

[20] = tested on: serum LDH; experiment: Total LDH released in serum of xenograft-bearing mice; format: in vivo, SCID mice; conditions: mice bearing A549/sh-control xenografts, 3 mg/kg/day oral
In short: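 Balb/c SCID mice bearing A549/sh-control, sh-I2PP2A/SET or reconstituted WT-I2PP2A/SET xenografts were dosed by daily oral gavage at 3 mg/kg for 18 days, with untreated mice as controls. Total serum LDH was measured by an external analytical lab.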

[21] = tested on: c-Myc-V5; experiment: Ectopically expressed c-Myc-V5 in MEFs by Western blotting; format: cell-based, mouse
In short: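 V5-tagged c-Myc was ectopically expressed in WT, SK-1−/− and SK-2−/− mouse embryonic fibroblasts. Cells were exposed to test compound, and c-Myc was detected by Western blotting with actin as loading control. Relative c-Myc levels were derived from band quantification.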

[22] = tested on: SK1−/− MEFs; experiment: MTT growth assay; format: cell-based; conditions: Mus musculus
[23] = tested on: PP2A; experiment: PP2A activity assay on A549 cell extracts; format: cell-based, human; conditions: 10 µM FTY720, compared to vehicle-treated controls
In short: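 PP2A phosphatase activity was measured in extracts of A549, A549/shI2PP2A and A549/shI2PP2A re-expressing WT-I2PP2A/SET (about 60% reconstitution). Cells were grown with or without 10 µM test compound. In a related set, PP2A siRNA knockdown in A549 cells was compared with scrambled-siRNA controls.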

## CCCCCCCCCCCCC/C=C/[C@@H](O)[C@H](CO)NC(=O)CCCCCCCCCCCCCCCCCCCCCCCCC [C26]
[1]
  binding of WT-I2PP2A/SET to ceramide, fold: 2.5 fold
[2]
  increased binding of Y122C-I2PP2A/SET to ceramide, fold: ~2.4 fold

## CN1C(=O)C(Cc2c[nH]c3ccccc23)NC1=S (centres unmarked) [necrostatin]
[3]
  effect on FTY720-mediated cell death: prevented FTY720-mediated cell death
[4]; LDH release
  effect of pre-treatment on FTY720-mediated cell death / growth suppression: significantly prevented

## C=C1[C@@H](O)[C@@H]2O[C@]3(CC[C@H](/C=C/[C@@H](C)[C@@H]4CC(C)=C[C@@]5(O[C@H](C[C@@](C)(O)C(=O)O)CC[C@H]5O)O4)O3)CC[C@H]2O[C@@H]1[C@@H](O)C[C@H](C)[C@H]1O[C@@]2(CCCCO2)CC[C@H]1C [okadaic acid]
[3]
  effect on FTY720-mediated cell death: prevented FTY720-mediated cell death

## CC(=O)O[C@H]1C(=O)[C@@]2(C)[C@H]([C@H](OC(=O)c3ccccc3)[C@]3(O)C[C@H](OC(=O)[C@H](O)[C@@H](NC(=O)c4ccccc4)c4ccccc4)C(C)=C1C3(C)C)[C@]1(OC(C)=O)CO[C@@H]1C[C@@H]2O [taxol]
[5]
  caspase 3 activity (apoptosis): increased caspase 3 activity

## CCCCCCCCCCCCC/C=C/[C@@H](O)[C@H](CO)NC(=O)CCCCCCCCCCCCCCCCC [C18-ceramide]
[6]; read-out: Protein Kd, liposomes POPC:POPE:x (75:20:5), control POPC:POPE (80:20), 1 µM I2PP2A, 20 mM HEPES pH 7.4, 160 mM KCl
  Kd: ~11 nM and 11 nM
[7]
  competition with B-FTY720-I2PP2A/SET binding: competed significantly

## CCCCCCCCc1ccc(CC[C@](N)(CO)COP(=O)(O)O)cc1 [P-FTY720]
[8]; SK-2−/− mice
  accumulation in serum on loss of SK-2: almost completely abrogated
[6]; liposomes POPC:POPE:x (75:20:5), control POPC:POPE (80:20), 1 µM I2PP2A, 20 mM HEPES pH 7.4, 160 mM KCl
  Protein Kd: below the detection limit
[9]
  accumulation in A549-xenograft-derived tumours: 0.05 pmol/nmol Pi
  accumulation in serum: ~400 pmol/mL

## CCCCCCCCCCCCC/C=C/[C@@H](O)[C@H](CO)NC(=O)CCCCCCCCCCCCCCCCCCC [C20]
[1]
  binding of WT-I2PP2A/SET to ceramide, fold: 1.9 fold

## CCCCCCCCCCCCC/C=C/[C@@H](O)[C@H](CO)NC(=O)CCCCCCCCCCCCCCCCCCCCC [C22]
[1]
  binding of WT-I2PP2A/SET to ceramide, fold: 2.6 fold

## CC(NC(=O)C(NC(=O)OCc1ccccc1)C(C)C)C(=O)NC(CC(=O)O)C(=O)CF (stereo not drawn) [Z-VAD] (Cbz-Val-Ala-Asp-CH2F; configuration not given here)
[4]; LDH release
  effect of pre-treatment on FTY720-mediated cell death / growth suppression: had no effect

## CCCCCCCCCCCCC/C=C/[C@@H](O)[C@@H](N)CO [sphingosine]
[1]; LC/MS/MS after pull-down
  binding of endogenous sphingosine: bind

## CCCCCCCCCCCCC/C=C/[C@@H](O)[C@H](CO)NC(=O)CCCCCCCCCCCCCCCCCCCCCCC [C24]
[1]
  binding of WT-I2PP2A/SET to ceramide, fold: 2.1 fold

## CCCCCCCCc1ccc(CCC(N)(CO)CO)cc1 [FTY720, 2-amino-2-[2-(4-octylphenyl)ethyl]propane-1,3-diol]
[10]
  IC50: ~10000 nM
[11]; SK-2−/− mice
  inhibition of tumour growth: ~47%
[11]; WT mice
  inhibition of tumour growth: ~60%
[12]
  cell death on genetic loss of RIPK1: almost completely abrogated cell death
[13]
  Annexin V/7-AAD positive cell populations: increased
[3]
  PP2A-dependent necroptosis: detected
[14]
  IC50: ~10000 nM
[8]
  accumulation in tumours grown in WT and SK-2−/− mice: comparable
[15]
  effect of genetic loss of caspases3/7, Bax/Bak or ATG5 on FTY720-induced cell death: no protective effect
[16]
  PP2A-dependent necroptosis: detected
[6]; Protein Kd, liposomes POPC:POPE:x (75:20:5), control POPC:POPE (80:20), 1 µM I2PP2A, 20 mM HEPES pH 7.4, 160 mM KCl
  Kd: ~11 nM and 11 nM
[9]
  accumulation in A549-xenograft-derived tumours: 0.2 pmol/nmol Pi
  accumulation in serum: ~100 pmol/mL
[17]; IHC or Western blotting, Q-PCR
  c-Myc and hTERT mRNA in tumours: decreased
[17]; IHC, without affecting total PP2A
  inactive P-PP2A (Y307) in tumours: decreased
[18]
  c-Myc levels: decreased c-Myc levels
[19]; 3 mg/kg/day oral
  tumour suppression in A549/sh-I2PP2A/SET xenografts expressing WT-I2PP2A/SET: restored tumour suppressor effects
  tumour suppression in response to I2PP2A/SET knockdown (A549/sh-I2PP2A/SET xenografts): no additional effects
[19]; 3 mg/kg/day oral for 15 days, n = 12, p < 0.05 vs controls
  growth of A549-xenograft-derived tumours: inhibited the growth
[19]; 3 mg/kg/day oral, 18 days, vs vehicle-treated controls
  inhibition of growth of A549/control-derived xenografts: ~80%
[19]; oral FTY720, n = 20
  tumours with damaged/swollen mitochondria (TEM): ~40%
[20]
  serum LDH: increased serum LDH
[21]; SK-1−/− MEFs
  reduced c-Myc expression: 70%
[21]; SK-2−/− MEFs
  reduced c-Myc expression: 55%
[21]; WT MEFs
  reduced c-Myc expression: 80%
[7]
  competition with B-FTY720-I2PP2A/SET binding: competed significantly
[22]
  IC50: ~10000 nM
[23]
  PP2A activity: enhanced PP2A activity
[4]; 20 µM, 24 h, LDH release
  cell death: significantly induced cell death
[4]; compared to controls
  increase of FTY720-mediated cell death on overexpression of PP2A-HA: ~40%
